Reference: ChEMBL document CHEMBL1122125, “Synthesis and in vivo antitumor activity of potential 5-fluorouracil prodrugs” (1982)

Experiments:
Type in all cases: functional
Mus musculus [1] = assay: Antitumor activity was determined for average weight on day 1 against P-388 leukemia in mice at a dose of 320 mg/kg
Method in brief: (§1)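 Male B6D2F1J mice, groups of 5, inoculated ip with 10⁶ P-388 cells on day 0. Drug given ip on days 1-4 (qd × 4) in sterile saline, or in 10% Tween 80 for the poorly water-soluble thioether. Average weight per mouse recorded on day 1, with reweighing on day 7 for percent weight change. Untreated control groups had 10-17 animals per experiment.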

Mus musculus [2] = assay: Antitumor activity was determined for average weight on day 1 against P-388 leukemia in mice at a dose of 40 mg/kg; method in brief: as §1
Mus musculus [3] = assay: Antitumor activity was determined for average weight on day 1 against P-388 leukemia in mice at a dose of 640 mg/kg; method in brief: as §1
Mus musculus [4] = assay: Antitumor activity was determined for average weight on day 1 against P-388 leukemia in mice at a dose of 80 mg/kg; method in brief: as §1
Mus musculus [5] = assay: Antitumor activity was determined for average 7-day weight change against P-388 leukemia in mice at a dose of 80 mg/kg
Method in brief: (§2)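 Male B6D2F1J mice given 10⁶ P-388 cells ip on day 0, then treated ip once daily on days 1-4 (qd × 4), 5 mice per dose group. Compounds dosed in sterile saline, except one lipophilic thioether given in 10% Tween 80. Mice weighed on days 1 and 7; mean weight per mouse on day 1 and 7-day weight change reported in g and as percent.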

Mus musculus [6] = assay: Antitumor activity was determined for average weight on day 1 against P-388 leukemia in mice at a dose of 160 mg/kg; method in brief: as §2
Mus musculus [7] = assay: Percent increase in life span against P-388 leukemia in mice was determined at a dose of 320 mg/kg; conditions: P388
Method in brief: (§3)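 Male B6D2F1J mice, 5 per dose group, received 10⁶ P-388 cells ip on day 0. Dosing was ip qd × 4 on days 1-4 in sterile saline, or 10% Tween 80 for the butyl thioether. Median survival times of treated (T) and untreated control (C, 10-17 mice) groups were compared: %ILS = [(T/C) − 1]100. Weights taken on days 1 and 7.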

Mus musculus [8] = assay: Percent increase in life span against P-388 leukemia in mice was determined at a dose of 40 mg/kg; conditions: P388; method in brief: as §3
Mus musculus [9] = assay: Percent increase in life span against P-388 leukemia in mice was determined at a dose of 640 mg/kg; conditions: P388; method in brief: as §3
Mus musculus [10] = assay: Percent increase in life span against P-388 leukemia in mice was determined at a dose of 80 mg/kg; conditions: P388; method in brief: as §3
Mus musculus [11] = assay: Antitumor activity was determined for average 7-day weight change against P-388 leukemia in mice at a dose of 160 mg/kg; method in brief: as §2
Mus musculus [12] = assay: Percent increase in life span against P-388 leukemia in mice was determined at a dose of 160 mg/kg; conditions: P388; method in brief: as §3
Mus musculus [13] = assay: Antitumor activity was determined for survival range of mice against P-388 leukemia in mice at a dose of 40 mg/kg
Method in brief: (§4)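 Male B6D2F1J mice implanted ip with 10⁶ P-388 cells on day 0; test agents given ip on days 1–4 (qd × 4) in sterile saline, or in 10% Tween 80 for the lipophilic thioether. Groups of 5 treated mice, with 10–17 untreated controls per experiment. Mice weighed on days 1 and 7 to give the 7-day weight change in g and %. Survival recorded in days as median and range.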

Mus musculus [14] = assay: Antitumor activity was determined for survival range of mice against P-388 leukemia in mice at a dose of 640 mg/kg; method in brief: as §4
Mus musculus [15] = assay: Antitumor activity was determined for survival range of mice against P-388 leukemia in mice at a dose of 80 mg/kg
Method in brief: (§5)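 Male B6D2F1J mice, 5 per dose group, implanted ip with 10⁶ P-388 leukemia cells on day 0. Drug given ip daily on days 1-4 (qd × 4) in sterile saline, or in 10% Tween 80 for the butyl thioether. Survival range recorded in days. Untreated control groups had 10-17 animals per experiment. Mice weighed on days 1 and 7.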

Mus musculus [16] = assay: Antitumor activity was determined for median survival of mice against P-388 leukemia in mice at a dose of 80 mg/kg; method in brief: as §4
Mus musculus [17] = assay: Antitumor activity was determined for survival range of mice against P-388 leukemia in mice at a dose of 160 mg/kg; method in brief: as §4
Mus musculus [18] = assay: Antitumor activity was determined for survival range of mice against P-388 leukemia in mice at a dose of 320 mg/kg; method in brief: as §4
Mus musculus [19] = assay: Antitumor activity was determined for median survival of mice against P-388 leukemia in mice at a dose of 40 mg/kg; method in brief: as §4
Mus musculus [20] = assay: Antitumor activity was determined for median survival of mice against P-388 leukemia in mice at a dose of 640 mg/kg; method in brief: as §4
Mus musculus [21] = assay: Antitumor activity was determined for median survival of mice against P-388 leukemia in mice at a dose of 320 mg/kg; method in brief: as §4
Mus musculus [22] = assay: Antitumor activity was determined for 7-day average percent weight change against P-388 leukemia in mice at a dose of 160 mg/kg; method in brief: as §2
Mus musculus [23] = assay: Antitumor activity was determined for 7-day average percent weight change against P-388 leukemia in mice at a dose of 320 mg/kg; method in brief: as §2
Mus musculus [24] = assay: Antitumor activity was determined for 7-day average percent weight change against P-388 leukemia in mice at a dose of 40 mg/kg; method in brief: as §2
Mus musculus [25] = assay: Antitumor activity was determined for 7-day average percent weight change against P-388 leukemia in mice at a dose of 640 mg/kg; method in brief: as §2
Mus musculus [26] = assay: Antitumor activity was determined for 7-day average percent weight change against P-388 leukemia in mice at a dose of 80 mg/kg; method in brief: as §2
L1210 = assay: Evaluated for cytotoxicity against L1210 mouse leukemia cells; conditions: read-out: ID50 (the source's name)
Method in brief: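 L1210 murine leukemia cells in Eagle's minimal essential medium with 15% fetal calf serum, streptomycin (100 μg/mL), penicillin (100 units/mL) and 0.05 mM 2-mercaptoethanol. Cells counted by Coulter counter after 48 h exposure. ID50 is the 50% growth-inhibitory dose. Triplicate assays, standard deviation ±10%.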

Mus musculus [27] = assay: Antitumor activity was determined for average 7-day weight change against P-388 leukemia in mice at a dose of 40 mg/kg; method in brief: as §2
Mus musculus [28] = assay: Antitumor activity was determined for median survival of mice against P-388 leukemia in mice at a dose of 160 mg/kg; method in brief: as §4
Mus musculus [29] = assay: Antitumor activity was determined for average 7-day weight change against P-388 leukemia in mice at a dose of 320 mg/kg; method in brief: as §2
Mus musculus [30] = assay: Antitumor activity was determined for average 7-day weight change against P-388 leukemia in mice at a dose of 640 mg/kg; method in brief: as §2
Mus musculus [31] = assay: Antitumor activity was determined for average 7-day weight change against P-388 leukemia in mice at a dose of 4 mg/kg; method in brief: as §2
Mus musculus [32] = assay: Antitumor activity was determined for average 7-day weight change against P-388 leukemia in mice at a dose of 8 mg/kg; method in brief: as §2
Mus musculus [33] = assay: Antitumor activity was determined for average weight on day 1 against P-388 leukemia in mice at a dose of 2 mg/kg; method in brief: as §1
Mus musculus [34] = assay: Antitumor activity was determined for average weight on day 1 against P-388 leukemia in mice at a dose of 4 mg/kg; method in brief: as §1
Mus musculus [35] = assay: Antitumor activity was determined for average weight on day 1 against P-388 leukemia in mice at a dose of 8 mg/kg; method in brief: as §1
Mus musculus [36] = assay: Percent increase in life span against P-388 leukemia in mice was determined at a dose of 4 mg/kg; conditions: P388; method in brief: as §3
Mus musculus [37] = assay: Percent increase in life span against P-388 leukemia in mice was determined at a dose of 8 mg/kg; conditions: P388; method in brief: as §3
Mus musculus [38] = assay: Percent increase in life span against P-388 leukemia in mice was determined at a dose of 2 mg/kg; conditions: P388; method in brief: as §3
Mus musculus [39] = assay: Antitumor activity was determined for survival range of mice against P-388 leukemia in mice at a dose of 4 mg/kg; method in brief: as §4
Mus musculus [40] = assay: Antitumor activity was determined for survival range of mice against P-388 leukemia in mice at a dose of 8 mg/kg; method in brief: as §5
Mus musculus [41] = assay: Antitumor activity was determined for median survival of mice against P-388 leukemia in mice at a dose of 2 mg/kg; method in brief: as §4
Mus musculus [42] = assay: Antitumor activity was determined for median survival of mice against P-388 leukemia in mice at a dose of 8 mg/kg; method in brief: as §4
Mus musculus [43] = assay: Antitumor activity was determined for survival range of mice against P-388 leukemia in mice at a dose of 2 mg/kg; method in brief: as §4
Mus musculus [44] = assay: Antitumor activity was determined for median survival of mice against P-388 leukemia in mice at a dose of 4 mg/kg; method in brief: as §4
Mus musculus [45] = assay: Antitumor activity was determined for 7-day average percent weight change against P-388 leukemia in mice at a dose of 2 mg/kg; method in brief: as §2
Mus musculus [46] = assay: Antitumor activity was determined for 7-day average percent weight change against P-388 leukemia in mice at a dose of 4 mg/kg; method in brief: as §2
Mus musculus [47] = assay: Antitumor activity was determined for 7-day average percent weight change against P-388 leukemia in mice at a dose of 8 mg/kg; method in brief: as §2
Mus musculus [48] = assay: Antitumor activity was determined for average 7-day weight change against P-388 leukemia in mice at a dose of 2 mg/kg; method in brief: as §2

Row | Compound | Average weight (Mus musculus [1]) | Average weight (Mus musculus [3]) | Average weight (Mus musculus [4]) | Average weight (Mus musculus [5]) | Average weight (Mus musculus [6]) | ILS at 320 mg/kg (Mus musculus [7]) | ILS at 640 mg/kg (Mus musculus [9]) | ILS at 80 mg/kg (Mus musculus [10]) | Average weight (Mus musculus [11]) | ILS at 160 mg/kg (Mus musculus [12]) | Survival range (Mus musculus [14]) | Survival range (Mus musculus [15]) | Survival median (Mus musculus [16]) | Survival range (Mus musculus [17]) | Survival range (Mus musculus [18]) | Survival median (Mus musculus [20]) | Survival median (Mus musculus [21]) | Weight change (Mus musculus [22]) | Weight change (Mus musculus [23]) | IC50 (L1210) | also measured
1 | O=c1[nH]c(=O)n(C2OC[C@@H](O)[C@H]2O)cc1F (stereo partly drawn) | 25.8 g mouse-1 | 25.6 g mouse-1 | 24.2 g mouse-1 | 2.6 g mouse-1 | 24.2 g mouse-1 | 41% | 75% | 16% | 1.6 g mouse-1 | 25% | 17 | 11 | 14 | 14 | 16 | 21 | 17 | 8% | 1% | 130 µM | Average weight (Mus musculus [2]): 25.2 g mouse-1; ILS at 40 mg/kg (Mus musculus [8]): 0%; Survival range (Mus musculus [13]): 12; Survival median (Mus musculus [19]): 12; Weight change (Mus musculus [24]): 12%; Weight change (Mus musculus [25]): -9%; Weight change (Mus musculus [26]): 11%; Average weight (Mus musculus [27]): 3 g mouse-1; Survival median (Mus musculus [28]): 15
2 | C[C@H]1O[C@@H](n2cc(F)c(=O)[nH]c2=O)[C@H](O)[C@@H]1O [DOXIFLURIDINE] | 26.2 g mouse-1 | 27 g mouse-1 | 28.6 g mouse-1 | 2.2 g mouse-1 | 26.8 g mouse-1 | 54% | 54% | 18% | 0.4 g mouse-1 | 36% | 9 | 11 | 13 | 14 | 15 | 17 | 17 | 2% | -5% | 140 µM | Average weight (Mus musculus [29]): -1.4 g mouse-1; Average weight (Mus musculus [30]): -5.6 g mouse-1; Weight change (Mus musculus [25]): -21%; Weight change (Mus musculus [26]): 7%; Survival median (Mus musculus [28]): 15
3 | O=c1[nH]c(=O)n([C@@H]2O[C@H](CO)[C@@H](O)[C@H]2O)cc1F [5-FLUOROURIDINE] | – | – | – | – | – | – | – | – | – | – | – | – | – | – | – | – | – | – | – | 0.0024 µM | Average weight (Mus musculus [31]): -3.2 g mouse-1; Average weight (Mus musculus [32]): -6 g mouse-1; Average weight (Mus musculus [33]): 26 g mouse-1; Average weight (Mus musculus [34]): 26.4 g mouse-1; Average weight (Mus musculus [35]): 25.8 g mouse-1; ILS at 4 mg/kg (Mus musculus [36]): 75%; ILS at 8 mg/kg (Mus musculus [37]): 91%; ILS at 2 mg/kg (Mus musculus [38]): 66%; Survival range (Mus musculus [39]): 18; Survival range (Mus musculus [40]): 21; Survival median (Mus musculus [41]): 20; Survival median (Mus musculus [42]): 23; Survival range (Mus musculus [43]): 18; Survival median (Mus musculus [44]): 21; Weight change (Mus musculus [45]): 5%; Weight change (Mus musculus [46]): -12%; Weight change (Mus musculus [47]): -23%; Average weight (Mus musculus [48]): 1.2 g mouse-1
